Activity calls are given as the source filed them. No cut-off for these calls is given here.

Assay [1] relates to Klebsiella pneumoniae. In words: Inhibition of Klebsiella pneumoniae metallo-beta-lactamase expressed in Escherichia coli BL21(DE3) assessed as imipenem antimicrobial MIC incubated at 37 degC for 12 hrs by macrodilution (tube) broth method.
Assay [2] addresses Beta-lactamase L1 (Stenotrophomonas maltophilia) (UniProt P52700). In words: Inhibition of Stenotrophomonas maltophilia metallo-beta-lactamase L1 expressed in Escherichia coli BL21(DE3) assessed as cefalexin V antimicrobial MIC incubated at 37 degC for 12 hrs by macrodilution (tube) broth method (reference value: 8 ug/mL). The essentials: (§1)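 β-Lactam antibiotic MIC (μg/mL) against E. coli BL21(DE3) carrying plasmids pMSZ02-CcrA, pET26b-NDM-1, pET26b-ImiS or pET26b-L1. Measured with and without test compound at 16 μg/mL.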

In assay [3] the target is Metallo-beta-lactamase type 2 (Bacteroides fragilis) (UniProt P25910). Kind of assay: Inhibition of Bacteroides fragilis metallo-beta-lactamase CcrA expressed in Escherichia coli BL21(DE3) up to 10 uM using cefazolin V substrate pre-incubated for 30 mins by Lineweaver-Burk plot method.
Metallo-beta-lactamase type 2 (Bacteroides fragilis), sequence (P25910 whole entry): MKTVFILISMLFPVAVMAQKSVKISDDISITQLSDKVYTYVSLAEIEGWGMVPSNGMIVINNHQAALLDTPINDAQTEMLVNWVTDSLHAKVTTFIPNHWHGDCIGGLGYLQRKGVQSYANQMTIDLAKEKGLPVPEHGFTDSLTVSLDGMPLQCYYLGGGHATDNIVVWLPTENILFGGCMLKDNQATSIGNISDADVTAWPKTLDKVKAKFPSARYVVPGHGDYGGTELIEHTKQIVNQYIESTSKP
Assay [4] shares this target. Kind of assay: Inhibition of Bacteroides fragilis metallo-beta-lactamase CcrA expressed in Escherichia coli BL21(DE3) assessed as cefalexin V antimicrobial MIC incubated at 37 degC for 12 hrs by macrodilution (tube) broth method (reference value: 4 ug/mL). In short, it runs like this:
as §1

For assay [5], the target named is Beta-lactamase L1 (Stenotrophomonas maltophilia) (UniProt P52700). Kind of assay: Inhibition of Stenotrophomonas maltophilia metallo-beta-lactamase L1 expressed in Escherichia coli BL21(DE3) up to 10 uM using cefazolin V substrate pre-incubated for 30 mins by Lineweaver-Burk plot method.
Beta-lactamase L1 (Stenotrophomonas maltophilia), sequence (P52700 34-290 limits assumed): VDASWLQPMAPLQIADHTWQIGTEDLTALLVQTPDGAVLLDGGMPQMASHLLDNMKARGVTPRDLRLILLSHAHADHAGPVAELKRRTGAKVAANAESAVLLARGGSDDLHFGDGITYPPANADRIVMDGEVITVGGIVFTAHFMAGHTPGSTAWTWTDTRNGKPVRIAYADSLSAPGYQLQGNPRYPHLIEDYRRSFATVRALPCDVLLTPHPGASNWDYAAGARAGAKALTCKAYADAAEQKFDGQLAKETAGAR
A short description of assay [6]: Inhibition of metallo-beta-lactamase NDM1 (unknown origin) expressed in Escherichia coli BL21(DE3) assessed as cefalexin V antimicrobial MIC incubated at 37 degC for 12 hrs by macrodilution (tube) broth method (reference value: 4 ug/mL). In short, it runs like this: as §1
The target in assay [7] is T1, Beta-lactamase IMP-1 (Pseudomonas aeruginosa) (UniProt Q8G9Q0).
T1 sequence (whole entry): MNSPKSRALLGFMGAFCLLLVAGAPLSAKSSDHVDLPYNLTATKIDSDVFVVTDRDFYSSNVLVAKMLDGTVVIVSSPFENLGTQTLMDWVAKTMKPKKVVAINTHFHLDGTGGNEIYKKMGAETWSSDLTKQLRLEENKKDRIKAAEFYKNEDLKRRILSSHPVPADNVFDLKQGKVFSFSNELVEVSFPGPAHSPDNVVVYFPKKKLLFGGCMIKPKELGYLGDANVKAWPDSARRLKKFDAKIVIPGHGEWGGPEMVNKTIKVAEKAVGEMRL
In words: Inhibition of Pseudomonas aeruginosa metallo-beta-lactamase IMP1 expressed in Escherichia coli BL21(DE3) assessed as imipenem antimicrobial MIC incubated at 37 degC for 12 hrs by macrodilution (tube) broth method (reference value: […] ug/mL).

The nature of assay [8]: Inhibition of metallo-beta-lactamase NDM1 (unknown origin) expressed in Escherichia coli BL21(DE3) up to 10 uM using cefazolin V substrate pre-incubated for 30 mins by Lineweaver-Burk plot method.
The target of assay [9] is Beta-lactamase (Aeromonas veronii) (UniProt O31272). Kind of assay: Inhibition of Aeromonas veronii metallo-beta-lactamase ImiS expressed in Escherichia coli BL21(DE3) assessed as imipenem antimicrobial MIC incubated at 37 degC for 12 hrs by macrodilution (tube) broth method. The essentials: as §1
Beta-lactamase (Aeromonas veronii), sequence (O31272 as listed by the source): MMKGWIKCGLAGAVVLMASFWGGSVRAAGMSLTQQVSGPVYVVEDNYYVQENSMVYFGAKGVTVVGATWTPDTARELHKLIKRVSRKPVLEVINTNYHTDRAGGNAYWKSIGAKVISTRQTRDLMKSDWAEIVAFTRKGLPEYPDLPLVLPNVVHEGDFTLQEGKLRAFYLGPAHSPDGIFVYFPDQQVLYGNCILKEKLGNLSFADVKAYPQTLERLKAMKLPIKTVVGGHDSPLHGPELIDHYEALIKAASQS

Turning to `O=C(CSc1nnc(-c2ccccc2C(=O)O)[nH]1)Nc1ccccc1`, the MIC came to 0.5 µg/mL in assay [1]; 8 µg/mL in assay [2]; 4 µg/mL in [4]; 4 µg/mL in assay [6]; 0.25 µg/mL in [7]; 1 µg/mL in [9]. Also, the inhibition entry in assay [3], in assay [5] and in assay [8] was “inactive” in each case.
For the molecule `O=C(O)CCc1nnc(SCC(=O)Nc2nc3ccccc3s2)[nH]1`, the inhibition result in assay [3], in assay [5] and in assay [8] was “inactive” in each case.
As for `O=C(CSc1nnc(-c2ccccc2C(=O)O)[nH]1)Nc1ccc([N+](=O)[O-])cc1`, the MIC in [1] worked out at 0.5 µg/mL; in [2] it was 16 µg/mL; in assay [4], 2 µg/mL; in [6] it was 4 µg/mL; in assay [7], 0.25 µg/mL; in [9] it was 0.5 µg/mL. The inhibition entry in assay [3], in assay [5] and in assay [8] was “inactive” in each case.
Take `O=C(O)CCc1nnc(SCC(=O)Nc2ccc(Cl)cc2)[nH]1`: the inhibition result in assay [3], in assay [5] and in [8] was “inactive” each time.
As for `O=C(CSc1nnc(-c2ccccc2C(=O)O)[nH]1)Nc1nc2ccccc2[nH]1`, the MIC stood at 0.5 µg/mL in assay [1]; 8 µg/mL in assay [2]; 4 µg/mL in assay [4]; 4 µg/mL in assay [6]; 0.25 µg/mL in [7]; 1 µg/mL in [9]. Further, the inhibition entry in assay [3], in [5] and in [8] was “inactive” throughout.
Turning to `O=C(CSc1nnc(-c2ccccc2C(=O)O)[nH]1)Nc1ccccc1Cl`, the MIC is 0.5 µg/mL in [1]; 64 µg/mL in assay [2]; 2 µg/mL in assay [4]; 4 µg/mL in assay [6]; below 0.125 µg/mL in [7]; 0.25 µg/mL in assay [9]. Also, the inhibition entry in assay [3], in assay [5] and in assay [8] was “inactive” in each case.
Regarding `O=C(CSc1nnc(-c2ccccc2C(=O)O)[nH]1)Nc1cccc([N+](=O)[O-])c1`, the MIC was 0.5 µg/mL in [1]; 8 µg/mL in assay [2]; 2 µg/mL in [4]; 4 µg/mL in [6]; below 0.125 µg/mL in assay [7]; 0.25 µg/mL in assay [9]. The inhibition result in assay [3], in assay [5] and in assay [8] was “inactive” throughout.
Turning to `O=C(O)CCc1nnc(SCC(=O)Nc2ccccc2)[nH]1`, the inhibition result in assay [3], in assay [5] and in assay [8] was “inactive” each time.
Regarding `O=C(O)CCc1nnc(SCC(=O)Nc2nc3ccccc3[nH]2)[nH]1`, the inhibition result in assay [3], in [5] and in assay [8] was “inactive” in each case.
As to `O=C(CSc1nnc(-c2ccccc2C(=O)O)[nH]1)Nc1ccc(Cl)cc1`, the MIC in [1] was 0.5 µg/mL; in [2] it was 8 µg/mL; in [4], below 0.125 µg/mL; in assay [6], 4 µg/mL; in [7], 0.25 µg/mL; in assay [9], 0.5 µg/mL. For the same molecule, the inhibition entry in [3], in assay [5] and in [8] was “inactive” in each case.
With `O=C(CSc1nnc(-c2ccccc2C(=O)O)[nH]1)NCc1ccccc1`, the MIC in assay [1] is 0.5 µg/mL; in assay [2], 16 µg/mL; in assay [4], 4 µg/mL; in assay [6], 4 µg/mL; in [7], below 0.125 µg/mL; in assay [9], 1 µg/mL. For the same molecule, the inhibition entry in assay [3], in [5] and in assay [8] was “inactive” each time.
In the case of `O=C(CSc1nnc(-c2ccccc2C(=O)O)[nH]1)Nc1nc2ccccc2s1`, the MIC in [1] was 0.5 µg/mL; in [2] it was 8 µg/mL; in assay [4] it was below 0.125 µg/mL; in assay [6], 4 µg/mL; in assay [7], below 0.125 µg/mL; in [9], 1 µg/mL. In addition, the inhibition result in assay [3], in [5] and in [8] was “inactive” throughout.
Regarding `O=C(CSc1nnc(-c2ccccc2C(=O)O)[nH]1)Nc1cccc(Cl)c1`, the MIC in assay [1] is 0.5 µg/mL; in [2], 64 µg/mL; in [4], 0.5 µg/mL; in [6] it was 4 µg/mL; in assay [7], below 0.125 µg/mL; in assay [9] it was below 0.125 µg/mL. Moreover, the inhibition result in [3], in [5] and in [8] was “inactive” throughout.
For the molecule `O=C(O)CCCc1nnc(SCC(=O)Nc2nc3ccccc3[nH]2)[nH]1`, the inhibition entry in assay [3], in [5] and in assay [8] was “inactive” each time.
On to `O=C(CSc1nnc(-c2ccccc2C(=O)O)[nH]1)Nc1ccccc1[N+](=O)[O-]`, for which the MIC is 0.5 µg/mL in assay [1]; above 128 µg/mL in [2]; 0.25 µg/mL in assay [4]; 4 µg/mL in [6]; below 0.125 µg/mL in assay [7]; below 0.125 µg/mL in assay [9]. The inhibition result in [3], in [5] and in [8] was “inactive” each time.

These data come from ChEMBL document CHEMBL3576784, “Azolylthioacetamide: A Highly Promising Scaffold for the Development of Metallo-β-lactamase Inhibitors” (ACS Med Chem Lett, 2015).
